According to ChEMBL document CHEMBL5058577, “EUbOPEN Chemogenomics Library 2 (Multiplex)” (2022):

Test system: HEK-293T
Experiment: Multiplex assay against HEK293T
Format: toxicity, cell-based
Conditions: human
Outline: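 Live cells were stained at seeding with Hoechst33342, BioTracker Green Microtubule Cytoskeleton Dye, MitoTracker Red and Annexin V Alexa Fluor 680, then imaged on a CQ1 microscope at 37°C and 5% CO2 after compound addition. CellPathfinder machine-learning gating split cells into Hoechst high-intensity objects or normal cells. Normal cells were split into healthy, pyknosed or fragmented nuclei, and pyknosed cells into mitotic or apoptotic. Tubulin, mitochondrial-mass and membrane-permeability phenotypes are per cents of healthy-nucleus cells.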

[1] = 12 h, 1 µM, compound concentration 1 uM, replicate 1
[2] = 12 h, 1 µM, compound concentration 1 uM, replicate 2
[3] = 12 h, 10 µM, compound concentration 10 uM, replicate 1
[4] = 12 h, 10 µM, compound concentration 10 uM, replicate 2
[5] = 24 h, 1 µM, compound concentration 1 uM, replicate 1
[6] = 24 h, 1 µM, compound concentration 1 uM, replicate 2
[7] = 24 h, 10 µM, compound concentration 10 uM, replicate 1
[8] = 24 h, 10 µM, compound concentration 10 uM, replicate 2
[9] = 48 h, 1 µM, compound concentration 1 uM, replicate 1
[10] = 48 h, 1 µM, compound concentration 1 uM, replicate 2
[11] = 48 h, 10 µM, compound concentration 10 uM, replicate 1
[12] = 48 h, 10 µM, compound concentration 10 uM, replicate 2

Compound: CC(C)(O)C(=O)N1CCN(c2ccc(C(F)(F)F)c(C3=C(c4c[nH]c5ccccc45)C(=O)NC3=O)c2)CC1
- Population Apoptotic (%) [1]: 33%
- Population Fragmented Nuclei (%) [1]: 4%
- Population Healthy Nuclei (%) [1]: 78%
- Population Hoechst High Intensity Objects (%) [1]: 8%
- Population Membrane Permeable-Phenotype (%) [1]: 0%
- Population Mitochondria Different-Phenotype (%) [1]: 43%
- Population Mitotic Cells (%) [1]: 66%
- Population Normal (%) [1]: 91%
- Population Pyknosed Nuclei (%) [1]: 16%
- Population Tubulin-Different-Phenotype (%) [1]: 28%
- Total Cell Count [1]: 381
- Population Apoptotic (%) [2]: 46%
- Population Fragmented Nuclei (%) [2]: 5%
- Population Healthy Nuclei (%) [2]: 76%
- Population Hoechst High Intensity Objects (%) [2]: 7%
- Population Mitochondria Different-Phenotype (%) [2]: 58%
- Population Mitotic Cells (%) [2]: 53%
- Population Normal (%) [2]: 92%
- Population Pyknosed Nuclei (%) [2]: 17%
- Population Tubulin-Different-Phenotype (%) [2]: 30%
- Total Cell Count [2]: 293
- Population Apoptotic (%) [3]: 51%
- Population Fragmented Nuclei (%) [3]: 4%
- Population Healthy Nuclei (%) [3]: 74%
- Population Hoechst High Intensity Objects (%) [3]: 10%
- Population Membrane Permeable-Phenotype (%) [3]: 0%
- Population Mitochondria Different-Phenotype (%) [3]: 61%
- Population Mitotic Cells (%) [3]: 48%
- Population Normal (%) [3]: 89%
- Population Pyknosed Nuclei (%) [3]: 20%
- Population Tubulin-Different-Phenotype (%) [3]: 62%
- Total Cell Count [3]: 338
- Population Apoptotic (%) [4]: 72%
- Population Fragmented Nuclei (%) [4]: 3%
- Population Healthy Nuclei (%) [4]: 75%
- Population Hoechst High Intensity Objects (%) [4]: 7%
- Population Mitochondria Different-Phenotype (%) [4]: 90%
- Population Mitotic Cells (%) [4]: 27%
- Population Normal (%) [4]: 92%
- Population Pyknosed Nuclei (%) [4]: 21%
- Population Tubulin-Different-Phenotype (%) [4]: 63%
- Total Cell Count [4]: 203
- Population Apoptotic (%) [5]: 33%
- Population Fragmented Nuclei (%) [5]: 8%
- Population Healthy Nuclei (%) [5]: 74%
- Population Hoechst High Intensity Objects (%) [5]: 5%
- Population Membrane Permeable-Phenotype (%) [5]: 0%
- Population Mitochondria Different-Phenotype (%) [5]: 32%
- Population Mitotic Cells (%) [5]: 66%
- Population Normal (%) [5]: 94%
- Population Pyknosed Nuclei (%) [5]: 17%
- Population Tubulin-Different-Phenotype (%) [5]: 19%
- Total Cell Count [5]: 469
- Population Apoptotic (%) [6]: 29%
- Population Fragmented Nuclei (%) [6]: 5%
- Population Healthy Nuclei (%) [6]: 79%
- Population Mitochondria Different-Phenotype (%) [6]: 48%
- Population Mitotic Cells (%) [6]: 70%
- Population Pyknosed Nuclei (%) [6]: 14%
- Total Cell Count [6]: 335
- Population Apoptotic (%) [7]: 45%
- Population Fragmented Nuclei (%) [7]: 6%
- Population Healthy Nuclei (%) [7]: 71%
- Population Hoechst High Intensity Objects (%) [7]: 4%
- Population Membrane Permeable-Phenotype (%) [7]: 1%
- Population Mitochondria Different-Phenotype (%) [7]: 48%
- Population Mitotic Cells (%) [7]: 54%
- Population Normal (%) [7]: 95%
- Population Pyknosed Nuclei (%) [7]: 22%
- Population Tubulin-Different-Phenotype (%) [7]: 43%
- Total Cell Count [7]: 387
- Population Apoptotic (%) [8]: 66%
- Population Fragmented Nuclei (%) [8]: 2%
- Population Hoechst High Intensity Objects (%) [8]: 7%
- Population Membrane Permeable-Phenotype (%) [8]: 0%
- Population Mitochondria Different-Phenotype (%) [8]: 84%
- Population Mitotic Cells (%) [8]: 34%
- Population Normal (%) [8]: 92%
- Population Pyknosed Nuclei (%) [8]: 25%
- Population Tubulin-Different-Phenotype (%) [8]: 60%
- Total Cell Count [8]: 212
- Population Apoptotic (%) [9]: 25%
- Population Fragmented Nuclei (%) [9]: 9%
- Population Healthy Nuclei (%) [9]: 79%
- Population Hoechst High Intensity Objects (%) [9]: 2%
- Population Membrane Permeable-Phenotype (%) [9]: 0%
- Population Mitochondria Different-Phenotype (%) [9]: 21%
- Population Mitotic Cells (%) [9]: 74%
- Population Normal (%) [9]: 97%
- Population Pyknosed Nuclei (%) [9]: 10%
- Population Tubulin-Different-Phenotype (%) [9]: 14%
- Total Cell Count [9]: 780
- Population Apoptotic (%) [10]: 27%
- Population Fragmented Nuclei (%) [10]: 10%
- Population Hoechst High Intensity Objects (%) [10]: 5%
- Population Mitochondria Different-Phenotype (%) [10]: 29%
- Population Mitotic Cells (%) [10]: 72%
- Population Normal (%) [10]: 94%
- Population Tubulin-Different-Phenotype (%) [10]: 15%
- Total Cell Count [10]: 571
- Population Apoptotic (%) [11]: 54%
- Population Fragmented Nuclei (%) [11]: 8%
- Population Healthy Nuclei (%) [11]: 71%
- Population Hoechst High Intensity Objects (%) [11]: 8%
- Population Membrane Permeable-Phenotype (%) [11]: 0%
- Population Mitochondria Different-Phenotype (%) [11]: 53%
- Population Mitotic Cells (%) [11]: 45%
- Population Normal (%) [11]: 91%
- Population Pyknosed Nuclei (%) [11]: 19%
- Population Tubulin-Different-Phenotype (%) [11]: 25%
- Total Cell Count [11]: 467
- Population Apoptotic (%) [12]: 78%
- Population Fragmented Nuclei (%) [12]: 9%
- Population Mitochondria Different-Phenotype (%) [12]: 71%
- Population Mitotic Cells (%) [12]: 21%
- Population Tubulin-Different-Phenotype (%) [12]: 40%
- Total Cell Count [12]: 227
